# An excerpt weighted towards active compounds, which were near 1.6% of everything screened.
# F508del corr: CFTR F508del correction in bronchial cells; CFBE cells, YFP halide quenching; stimulated with forskolin plus potentiator P3; % fluorescence drop versus neutral controls; activity (quench increase), % at 7.58 µM; 350,000 tested, 0.36% active; AID 720511;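 active means mean added fluorescence quench of at least 8% versus neutral control, with both replicates also reaching 8%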;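 further: cells transiently co-express mutant CFTR-F508del with the halide-sensitive YFP; corrector assay measuring rescue of mutant channel to the surface after 24 h compound exposure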
# DNMT1 inh: DNMT1 (human) enzyme inhibition | AID 588458 | 360,000 tested, 0.83% active | P26358 | DNMT1 molecular beacon, Hinp1I cleavage, fluorescence | inhibition (reported as % activation of signal), % at 10 µM; in the data active means inhibition above about 50%
# SUMO1-SIM PPI: SUMO1-SIM interaction modulation | P63165 | SUMO1 binding to a labelled peptide, TR-FRET, 1 h | inhibition, % at 20 µM | 360,000 tested, 0.33% active | AID 602429; in the data active means inhibition above about 37%
# Target sequence (P63165 whole entry, looked up): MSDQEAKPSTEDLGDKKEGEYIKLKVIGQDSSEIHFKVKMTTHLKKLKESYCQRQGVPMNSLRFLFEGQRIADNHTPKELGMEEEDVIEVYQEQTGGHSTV
# LMPTP block: blocks human LMPTP phosphatase; recombinant LMPTP-A, OMFP fluorogenic substrate, fluorescence intensity; inhibition, % at 20 µM; 360,000 tested, 0.22% active; AID 651560;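 active means compounds that cut the enzyme signal by at least half of the control window in the single-dose screen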;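 further: plate controls were DMSO wells with enzyme plus substrate for no effect and substrate without enzyme for full effect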
#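 Test system: LMPTP-A phosphatase enzyme; input: 0.625 nM LMPTP-A final; reagent: OMFP substrate, 400 µM final; compound dosing: 20 µM single dose, 3% DMSO; incubation: 50 min dark incubation at room temperature; measured by: endpoint fluorescence intensity from OMFP dephosphorylation; measure: % inhibition relative to no-enzyme and uninhibited control wells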
# STEP inh: STEP (human) phosphatase inhibition; P54829; recombinant STEP, OMFP fluorogenic substrate, fluorescence; inhibition, % at 20 µM; 360,000 tested, 0.25% active; AID 588621;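 active means inhibition at 20 µM, scaled per plate between control wells, above about 37%, limit read from the data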;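 further: 0% = DMSO with enzyme and substrate and 100% = substrate only without enzyme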
# Target sequence (P54829 whole entry, looked up): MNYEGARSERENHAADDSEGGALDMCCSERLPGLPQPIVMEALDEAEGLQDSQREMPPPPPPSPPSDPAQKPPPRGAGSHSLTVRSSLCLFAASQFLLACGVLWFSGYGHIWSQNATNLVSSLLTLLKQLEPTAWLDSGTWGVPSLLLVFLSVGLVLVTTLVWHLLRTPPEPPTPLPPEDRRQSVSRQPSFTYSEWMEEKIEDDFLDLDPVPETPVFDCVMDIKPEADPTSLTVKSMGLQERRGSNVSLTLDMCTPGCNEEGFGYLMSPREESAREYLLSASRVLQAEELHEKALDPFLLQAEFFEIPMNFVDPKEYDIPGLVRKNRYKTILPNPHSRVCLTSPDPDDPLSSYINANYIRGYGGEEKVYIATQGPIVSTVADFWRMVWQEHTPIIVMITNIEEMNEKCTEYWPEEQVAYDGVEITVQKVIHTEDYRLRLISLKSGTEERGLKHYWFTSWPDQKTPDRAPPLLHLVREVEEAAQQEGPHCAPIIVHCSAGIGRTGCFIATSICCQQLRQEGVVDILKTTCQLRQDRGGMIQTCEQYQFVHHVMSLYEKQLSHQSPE
#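 medium = Bis-Tris buffer pH 6.0, 2.5 mM DTT, 0.005% Tween 20 | test system = STEP (striatal-enriched tyrosine phosphatase) enzyme, cell-free | measure = normalized % inhibition | compound dosing = 20 µM, 1% DMSO | also added = 25 µM OMFP | schedule = reaction 20 min, ambient temperature | measured by = fluorescence read at 480 nm ex / 540 nm em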
# Scp-1 inhibitor: blocks human Scp-1 phosphatase activity; Q9GZU7; Recombinant Scp1, phosphopeptide, malachite green phosphate absorbance; inhibition, % at 20 µM; 340,000 tested, 0.88% active;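 active means inhibition above about 50% at 20 µM, limit read from the data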;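 further: plate controls were DMSO wells with enzyme for no effect and wells lacking enzyme for full effect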
#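 Incubation: 45 min enzyme reaction at room temperature / System: truncated SCP-1 phosphatase (76-261aa) / Reagent: Phospho 17-mer peptide substrate / Buffer or medium: Acidic Tris acetate buffer with magnesium and detergent / Signal: absorbance at 630 nm / Doses: one concentration, 20 µM, with 1.0% DMSO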
# STEP conf: confirmation of human STEP phosphatase inhibitors; inhibition, % at 20 µM; shares compounds with STEP inh; recombinant STEP, OMFP fluorogenic substrate, fluorescence; 520 tested, 32% active; AID 623866; call rule not given here;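 further: 0% = enzyme with substrate plus DMSO and 100% = substrate without enzyme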
# Starred values were filed as active, the others as inactive; x = no result given.
SMILES,F508del corr,DNMT1 inh,SUMO1-SIM PPI,LMPTP block,STEP inh,Scp-1 inhibitor,STEP conf
C[C@@H]1CN([C@H](C)CO)C(=O)c2cccc(NC(=O)Nc3ccccc3)c2O[C@H]1CN(C)C(=O)Nc1ccccc1,1,x,x,x,x,x,x
C[C@H](O)C#Cc1ccc([C@@H]2[C@@H](CO)N3CCCCN(C(=O)c4ccc5c(c4)OCO5)C[C@@H]23)cc1,-1,x,x,x,x,x,x
CC1(C)Cc2c(sc(NC(=O)C(=O)NCCCN3CCOCC3)c2C(N)=O)CO1,-1,1,-5,-2,40*,-4,13
C[C@@H]1CN([C@H](C)CO)S(=O)(=O)c2ccc(-c3ccc(F)cc3)cc2O[C@H]1CN(C)C(=O)Nc1ccc(F)cc1,0,x,x,x,x,x,x
COc1cc(Cl)cc(/C=N\NC(=O)c2ccc3c(c2)OCO3)c1O,5,3,24,21,52*,x,84*
COc1ccccc1Nc1ccc([N+](=O)[O-])cc1N,x,-8,-39,3,47*,4,40*
CC(=O)NC[C@H]1[C@@H](c2ccc(-c3cccnc3)cc2)[C@@H](CO)N1C(=O)CC1CC1,-3,x,x,x,x,x,x
C/C=C/c1ccc([C@H]2[C@@H](CO)N(C(C)=O)C23CN(C(=O)c2ccc(F)cc2)C3)cc1,-1,x,x,x,x,x,x
CCCC(=O)Nc1cc(-c2nn(C)c(=O)c3ccccc23)ccc1N1CCOCC1,x,10,-2,-2,42*,23,9
COCCn1c(SCCN2CCOCC2)nc2c1c(=O)[nH]c(=O)n2C,-1,-2,0,-2,60*,2,29
O=C(CCN1CCc2ccccc2C1)c1ccc2c(c1)OCCO2,x,0,-1,-2,2,-5,x
Cc1cccc2c(C(=O)N3CCN(c4ccccn4)CC3)cc(-c3cccc(Br)c3)nc12,1,-10,-4,6,69*,-1,19
CS(=O)(=O)Nc1ccc(-c2ccc(/C=C3\SC(N)=NC3=O)o2)cc1,-3,-2,-18,0,-2,-5,x
CO[C@H]1CN(C)C(=O)c2ccc(NC(=O)Cc3ccccc3)cc2OC[C@@H](C)NC[C@@H]1C,2,x,x,x,x,x,x
COc1ccc(S(=O)(=O)Nc2ccc3c(c2)C(=O)N([C@@H](C)CO)C[C@H](C)[C@H](CN(C)S(=O)(=O)c2ccc(OC)cc2)OCCCC[C@H](C)O3)cc1,-2,x,x,x,x,x,x
O=C(OC1CCOC1=O)c1ccc(Cl)c(S(=O)(=O)N2CCCCC2)c1 (stereo not drawn),2,13,9,-1,1,22,x
Cc1ccc(COc2ccc(CNCCCN3CCCCCC3=O)cc2)cc1,1,1,2,-3,75*,1,8
COc1ccc(OC)c2nc3c(C(=O)NCCN(C)C)cccc3nc12,7,38,-44,2,3,7,x
O=C(Nc1nc(-c2ccc3c(c2)Cc2ccccc2-3)cs1)c1ccccc1,x,26,-7,-1,47*,-2,2
O=C(CNC(=O)c1ccc(Br)cc1)N=Nc1c(O)[nH]c2ccc([N+](=O)[O-])cc12,5,12,-5,-1,3,1,x
OCCNc1nc(-c2ccccc2)nc2ccccc12,x,2,6,20,0,-3,x
COc1cc(C(=O)NNC(=O)C2CC=CCC2C(=O)O)cc(OC)c1OC (stereo not drawn),x,2,3,1,119*,-5,10
O=C(Oc1ccc(/C=N/NC(=O)c2ccccn2)cc1)c1ccc(Br)cc1,-1,26,-1,55*,55*,-6,1
CC(=O)Nc1ccc(S(=O)(=O)N(C)CC(=O)OCC(=O)N2CCCCCC2)cc1,-2,-1,0,-1,-2,-8,x
COc1ccccc1NC(=O)Nc1ccc2c(c1)C(=O)N(C)C[C@H](OC)[C@H](C)CN[C@@H](C)CO2,3,x,x,x,x,x,x
SMILES,F508del corr,DNMT1 inh,SUMO1-SIM PPI,LMPTP block,STEP inh,Scp-1 inhibitor,STEP conf
C[C@H](CO)N1C[C@H](C)[C@@H](CN(C)Cc2ccc(C(F)(F)F)cc2)OCCCC[C@H](C)Oc2ccc(NC(=O)Cc3ccccc3)cc2C1=O,3,x,x,x,x,x,x
CCOC(=O)C(=N/O)/C(C)=N/NC(=O)C(=O)Nc1cc(Cl)ccc1Cl,1,-6,3,0,51*,-7,8
CCn1cc(C(=O)NCc2ccc(OC)cc2)c(=O)c2ccc(C)nc21,-1,0,-1,-2,0,-5,x
CCN1[C@H](C(=O)NCCc2ccccc2)[C@@H](CO)[C@@H]2Cn3c(ccc(C4=CCCC4)c3=O)[C@@H]21,-1,x,x,x,x,x,x
CC(C)C(NC(=O)OCc1ccccc1)C(=O)OCC(=O)NCc1ccco1 (stereo not drawn),x,30,3,1,0,28,x
S=C(NCCCN1CCOCC1)Nc1ccc(-c2nc3ccccc3[nH]2)cc1,1,-10,4,0,65*,-5,40*
CCOc1cc(C(=O)NCCC(=O)N2CCC3(CC2)NCCc2[nH]cnc23)cc(OCC)c1OCC,1,0,4,-2,45*,-6,3
N#Cc1cnc(SCC(=O)NNC(=O)COc2cccc3ccccc23)nc1N,x,-6,10,15,100*,0,1
S=C(NCCCN1CCOCC1)Nc1ccc(Cl)cc1Cl,x,1,-2,-8,42*,-13,9
Cc1cc([N+](=O)[O-])c2[nH]c(C(=O)N/N=C/c3ccccc3C(=O)O)c(-c3ccccc3)c2c1,x,1,5,0,73*,2,24
O=C(COc1ccc(/C=N/NC(=O)c2ccncc2)cc1)Nc1ccc([N+](=O)[O-])cc1,1,-2,42*,9,80*,-3,84*
O=C(Nc1cccc2c(=O)[nH][nH]c(=O)c12)c1ccc([N+](=O)[O-])cc1,3,30,6,21,57*,x,47*
CO[C@@H]1CN(C)C(=O)c2cc(NC(C)=O)ccc2OC[C@@H](C)N(C(=O)Cc2ccccn2)C[C@H]1C,-1,x,x,x,x,x,x
CCN1C(=O)/C(=C\c2ccc(-c3cccc(C(=O)OC)c3)o2)SC1=Nc1ccc(C(=O)O)cc1,1,x,x,x,x,x,x
Cc1cc([N+](=O)[O-])c(C)cc1-c1ccc(/C=N/n2cnnc2)o1,-3,2,-13,9,50*,46,-1
S=C(Nc1ccccc1Cl)NC1CCC(NC(=S)Nc2ccccc2Cl)CC1 (stereo not drawn),x,20,2,-3,44*,-5,4
CCN(C1=NS(=O)(=O)c2ccccc21)N(CC)S(=O)(=O)c1ccc(C)cc1,x,-5,1,1,73*,-8,4
Cn1c(SCC(=O)N2CCCC2)nc2cccnc21,-3,2,0,1,52*,-6,1
O=C(C[C@@H]1C=C[C@H](NC(=O)c2cccnc2)[C@H](CO)O1)NCCN1CCCCC1,-1,x,x,x,x,x,x
COc1ccc(NC(=S)NCCCN2CCCC2)cc1Cl,-2,0,-7,-2,90*,-17,41*
